Source: PubChem
CAL PDZ FP-1 – blocks peptide binding to human CAL PDZ domain; Q9HD26; purified CAL PDZ, TMR-peptide fluorescence polarization, 1 h; inhibition, % at 20 µM; 0.02% of 330,000 active;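 active = highest replicate inhibition of at least 40%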;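 also: plate controls were DMSO neutral control wells for no effect and unlabeled competitor peptide control wells for full effect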
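material = purified tagged CAL PDZ domain construct (CerCALP) | compound dosing = 20 µM, one dose | times = 1 h at RT | measured by = fluorescence polarization from S- and P-plane intensities, G-factor corrected | read-out = inhibition from polarization loss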
PKA-R1A activ – activates the PKA-R1A holoenzyme complex | PKA-R1A dissociation, Cy5-IP20 fluorescence polarization; scaled: DMSO 0%, 113 µM cGMP 100% | activation, % at 11.4 µM | 0.083% of 340,000 active;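 active = percent activation above the mean of all tested compounds plus 3 SD, cut at about 19% in these data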;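 also: higher means more PKAc released from R1A so a rise in polarization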
CAL PDZ FP-2 – CAL PDZ (human) peptide binding inhibition; Q9HD26; purified CAL PDZ, TMR-peptide fluorescence polarization, 1 h; inhibition, % at 24.9 µM; 0.92% of 300,000 active; AID 602252;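 active = mean inhibition of at least 30% with at least half of replicates also reaching 30%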;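 also: 0% = DMSO neutral control and 100% = excess unlabeled competitor peptide PRC23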
PKA-R2B activ – activates the human PKA-R2B holoenzyme complex; PKA-R2B holoenzyme dissociation, Cy5-IP20 fluorescence polarization; R2B truncated from residue 108, S112A mutant; 0% DMSO only, 100% 113 µM cGMP; activation, % at 11.4 µM; 0.079% of 340,000 active; AID 504700;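 active = activation above a cutoff set at the mean over all compounds plus 3 SD, cut at about 18% in these data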;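 also: higher means more holoenzyme dissociation and a rise in polarization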
dFosB activator – mouse delta FosB homodimer activation; P13346; purified delta FosB, TAMRA-CDK5 oligo fluorescence polarization; percent of positive-control signal above neutral wells; activation, % at 25 µM; 0.99% of 340,000 active; AID 493131;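 active = mean activation above about 17%, with every replicate also reaching it, limit read from the data, passing the limit was not always enough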
Target sequence (P13346 whole entry, looked up): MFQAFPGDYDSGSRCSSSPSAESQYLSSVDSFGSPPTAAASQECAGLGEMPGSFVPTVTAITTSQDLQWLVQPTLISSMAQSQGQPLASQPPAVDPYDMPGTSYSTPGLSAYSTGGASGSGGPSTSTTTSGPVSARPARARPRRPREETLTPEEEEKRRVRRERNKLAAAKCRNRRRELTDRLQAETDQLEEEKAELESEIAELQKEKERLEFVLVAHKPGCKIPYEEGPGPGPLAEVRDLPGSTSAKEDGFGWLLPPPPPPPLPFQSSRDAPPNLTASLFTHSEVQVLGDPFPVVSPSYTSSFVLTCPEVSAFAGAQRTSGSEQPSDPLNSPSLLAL
NTR1 agonist – activates human neurotensin receptor 1; P30989; NTR1-U2OS beta-arrestin-GFP spot imaging, agonist mode; activation, % at 20 µM; 0.17% of 330,000 active; AID 493036;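 active = activation at or above 40% of the spot to cytoplasm intensity ratio, with at least 20 cells analyzed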;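 also: 0% = DMSO without peptide and 100% = 100 nM NTR1 peptide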
Numbers without * were called inactive; x = no result shown; + = active, no number. This is a sample that favours compounds with a hit; in the whole collection about 2% have one here.

SMILES	CAL PDZ FP-1	PKA-R1A activ	CAL PDZ FP-2	PKA-R2B activ	dFosB activator	NTR1 agonist
COc1cccc(NC(=O)CSc2nc3ccsc3c(=O)n2-c2ccc(C(=O)O)cc2)c1	-1	-11	44*	-5	-2	-1
CN(C)c1nc(N/N=C/c2ccccc2O)nc(Nc2ccc(F)cc2)n1	0	-9	3	-11	60*	26
COC(=O)C1(C)NC(=O)c2ccccc2N1 (centres undefined)	0	13	6	11	4	3
Cc1ccccc1C(=O)NCC(=O)OC(C)C(=O)Nc1cccc(S(=O)(=O)N2CCOCC2)c1 (centres undefined)	-1	-7	-4	4	-4	0
CCc1cc2cc3c(cc2nc1SCC(=O)Nc1nccs1)OCO3	-2	5	-3	-3	8	5
COc1ccc(C(=O)NNC(=O)c2ccc3ccccc3n2)cc1	0	2	2	0	-15	3
CC1=NN2C(=N)/C(=C\c3ccc(SCc4ccccc4)o3)C(=O)N=C2S1	-1	-8	55*	-2	5	0
CCOc1ccc(S(=O)(=O)N2CCCC(C(=O)Nc3ccccc3)C2)cc1 (centres undefined)	-1	-7	1	-5	1	0
COc1cccc(CN2C(=NC(=O)CCC3CCCC3)SC3CS(=O)(=O)CC32)c1 (centres undefined)	-1	-8	11	-3	-5	-1
Nc1nonc1-n1nnc(C(=O)N/N=C/c2cc(Cl)ccc2O)c1CN1CCCCCC1	0	7	-3	12	-5	-2
O=c1c2cn(Cc3ccc(F)cc3)c3ccccc3c-2nn1Cc1ccc(F)cc1	0	5	-3	-7	-5	1
O=C(COc1ccc(F)cc1Cl)Nc1ccc(S(=O)(=O)Nc2nccs2)cc1	0	5	-4	1	-2	2
CCOc1ccc(N(CC(=O)NCc2ccc(C)cc2)S(=O)(=O)c2c(C)[nH]c(=O)[nH]c2=O)cc1	-1	0	38*	6	-8	1
CCn1c2ccccc2c2c3ncc4cccn4c3ccc21	-1	-11	0	-3	-19	0
O=C(O)Cn1ncc2ccccc2c1=O	-2	-2	-2	9	0	0
Cc1ccc(C(=O)NCC(c2ccc(F)cc2)N2CCOCC2)cc1S(=O)(=O)N1CCOCC1 (centres undefined)	-1	-4	x	2	-10	x
Cc1ccc(NC(=O)O/N=C/c2c(C)nn(C(C)(C)C)c2C)cc1Cl	-1	-4	x	-3	-11	8
Cc1c(NC(=O)COC(=O)c2ccccc2Cl)c(=O)n(-c2ccccc2)n1C	0	5	3	-4	-6	-1
C=CCN1C(=O)c2ccc(C(=O)NCC(=O)Nc3c(C)cc(C)cc3C)cc2C1=O	-3	-16	x	-3	-8	-2
O=c1c(Cc2ccc(Cl)cc2)c(O)ccn1Cc1ccccc1	-1	-1	0	-2	-7	-1
O=C(CN1CCN(c2ccc(O)cc2)CC1)N1CCc2ccccc21	0	-12	49*	-1	-9	0
CCCS(=O)(=O)c1nc(S(=O)(=O)c2ccc(C)cc2)c(NCCCN2CCCC2=O)s1	-1	-8	42*	6	-3	0
Cc1ccc(S(=O)(=O)N/N=C/c2cc(Br)c(C)o2)cc1	0	8	-6	-10	0	-1
CCN(CC)CCCNc1nc2ccccc2c2nc(-c3ccncc3)nn12	-3	-9	3	0	67*	0
O=C(c1ccc(OC2CCN(C/C=C/c3ccccc3)CC2)cc1)N1CCCCC1	13	5	37*	-5	-6	1
SMILES	CAL PDZ FP-1	PKA-R1A activ	CAL PDZ FP-2	PKA-R2B activ	dFosB activator	NTR1 agonist
Cc1ccc(NC(=O)OCCNC(=O)OC(C)C)cc1	0	-4	38*	7	-4	-1
O=[N+]([O-])c1ccc2nc(-c3ccncc3)[nH]c2c1	-2	-10	+	-6	1	1
C=CCn1c(SCC(=O)O)nc2sc(CC)cc2c1=O	1	-2	x	-4	2	-1
COc1cc2c(cc1OC)C(c1ccc(-c3ccc(Cl)c(Cl)c3)o1)=NCC2	-2	-5	-1	6	52*	7
O=C(NCCc1ccccc1)C1CCC(CNS(=O)(=O)c2ccc(F)cc2)CC1 (centres undefined)	0	7	41*	-3	3	1
Cc1ccn2c(NC3CCCCC3)c(-c3cccc(-c4cccc(Cl)c4)c3)nc2c1	-1	-11	-1	1	2	10
O=C1[C@@H]2Cc3c([nH]c4ccccc34)C(c3cccc([N+](=O)[O-])c3)N2C(=O)CN1C1CCN(Cc2ccccc2)CC1 (some centres undefined)	0	-8	-4	8	82*	12
CCC1=C(Nc2ccccc2)COC1=O	x	-8	x	-2	x	x
O=C(N1CCN(Cc2ccc3c(c2)OCO3)CC1)C(Cl)(Cl)Cl	1	7	-3	11	-7	2
O=C(c1ccccc1)C1N=NCC1c1ccc(Cl)cc1 (centres undefined)	-1	-5	174*	-14	-5	x
CC[n+]1ccc(/C=C2\Sc3ccccc3N2CCCS(=O)(=O)[O-])c2ccccc21	-1	-3	1	5	-1	0
N#Cc1ccc(C(=O)NCCCSc2ccccc2)cc1	-2	-6	-5	2	-13	-2
Cc1ccc(NC(=O)OCc2cccs2)cc1	x	x	x	x	x	3
O=C(Nc1ccccc1C(=O)O)c1ccc(NC(=O)C2CCCCC2)cc1	-13	3	-3	8	-4	1
CCOC(=O)C(Cc1ccc(O)c([N+](=O)[O-])c1)N1C(=O)c2ccccc2C1=O (centres undefined)	-1	-14	-8	-11	-45	x
CC(=O)N1CCN(c2ccc(NC(=O)C(c3ccccc3)c3ccccc3)cc2)CC1	x	4	-7	-1	-13	0
CC(=O)c1ccccc1C(=O)N1CCC(CCC(=O)NCc2ccc(F)cc2)CC1	x	-6	x	-5	x	x
CCNc1nc(OC)nc(N(OC)S(=O)(=O)c2ccc(C)cc2)n1	x	-4	74*	-7	-6	-1
C/C(CC(=O)Nc1ccc2c(c1)OCCO2)=N\NC(=O)COc1ccc(Cl)c(C)c1	-2	-12	47*	1	-8	0
CC12CC3CC1C(C(=O)O2)C3C(=O)O (centres undefined)	0	-6	-2	-8	-8	x
CS(=O)(=O)c1ccccc1C(=O)Nc1ccc(-c2nc3ccccc3[nH]2)cc1	-4	-7	-6	-7	-10	0
Cn1c(=O)cc(OCC(=O)NCCCN2CCN(Cc3ccccc3)CC2)c2ccccc21	0	-1	39*	-5	-6	3
